High-throughput results from PubChem.
Compounds with a hit are over-represented: about 1.8% of the library has one in this group of screens.
MT1-MMP act inh = blockers of MT1-MMP proenzyme processing, primary screen, HT1080 RFP-PRO-GFP cells, GFP/RFP fluorescence. GFP/RFP ratio fluorescence, overnight; percent of plate control window, DMSO zero. GFP/RFP ratio change, % at 20 µM. 360,000 compounds, 0.061% hits. AID 651647, 2012;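 active = GFP/RFP ratio change of at least 30% with cell ATP level not reduced by more than half and red fluorescence within 50% of control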
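Assay system: HT1080 RFP-PRO-GFP cells | Dosing: 20 µM single dose, 1% DMSO | Incubation: Cells overnight before dosing, compound overnight, 37 °C, 5% CO2 | Evaluation: GFP/RFP fluorescence ratio | Control set: DMSO-only wells and HT1080 RFP-L50D-GFP cell wells as references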
beta cell repl = inducers of MIN6 beta-cell proliferation, primary screen, ATP luminescence, uHTS; MIN6 cells proliferation, ATPlite luminescence, 48 h; cells starved in 0.2% serum; 100% = growth in 10% serum; proliferation, % at 10 µM; 330,000 compounds, 0.29% hits; AID 2380, 2010;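 active = compounds whose signal lies at least 3.5 SD above the mean of all wells on their plate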
bovine MsrA act = bovine MsrA enzyme activators, primary screen, biochemical, absorbance, HTS. purified bovine MsrA, absorbance read-out. activation, % at 10.6 µM. 360,000 compounds, 0.3% hits; in the data active = activation above about 7.5%
SKN-1 block = suppressors of acrylamide-induced Pgst-4::GFP reporter in worms, primary screen, SKN-1 inhibitor project, whole organism, uHTS, GFP/RFP fluorescence ratio, strain VP596 | C. elegans VP596 Pgst-4::GFP/RFP ratio, 24 h | inhibition, % at 21.8 µM | 360,000 compounds, 0.49% hits;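 active = interference check ratio from 0.5 to 1.5 plus GFP to RFP signal ratio inhibition reaching or exceeding a fixed threshold, cut at about 30% in these data, passing the limit was not always enough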
MsrA inh = bovine MsrA enzyme inhibitors, primary screen, biochemical, absorbance, HTS | inhibition, % at 15.5 µM | AID 651718, 2012 | 360,000 compounds, 0.75% hits | Methionine sulfoxide reductase A (Bos taurus) | purified bovine MsrA, absorbance read-out; in the data active = inhibition above about 4.5%
DAGLB inh = DAGLB lipase inhibitors, primary screen, biochemical, fluorescence, HTS; 340,000 compounds, 0.059% hits; inhibition, % at 5.17 µM; AID 504411, 2011; HEK293T DAGLB membrane lysate, EnzChek fluorogenic substrate; in the data active = inhibition above about 34%
Target sequence (Q8NCG7 whole entry, looked up): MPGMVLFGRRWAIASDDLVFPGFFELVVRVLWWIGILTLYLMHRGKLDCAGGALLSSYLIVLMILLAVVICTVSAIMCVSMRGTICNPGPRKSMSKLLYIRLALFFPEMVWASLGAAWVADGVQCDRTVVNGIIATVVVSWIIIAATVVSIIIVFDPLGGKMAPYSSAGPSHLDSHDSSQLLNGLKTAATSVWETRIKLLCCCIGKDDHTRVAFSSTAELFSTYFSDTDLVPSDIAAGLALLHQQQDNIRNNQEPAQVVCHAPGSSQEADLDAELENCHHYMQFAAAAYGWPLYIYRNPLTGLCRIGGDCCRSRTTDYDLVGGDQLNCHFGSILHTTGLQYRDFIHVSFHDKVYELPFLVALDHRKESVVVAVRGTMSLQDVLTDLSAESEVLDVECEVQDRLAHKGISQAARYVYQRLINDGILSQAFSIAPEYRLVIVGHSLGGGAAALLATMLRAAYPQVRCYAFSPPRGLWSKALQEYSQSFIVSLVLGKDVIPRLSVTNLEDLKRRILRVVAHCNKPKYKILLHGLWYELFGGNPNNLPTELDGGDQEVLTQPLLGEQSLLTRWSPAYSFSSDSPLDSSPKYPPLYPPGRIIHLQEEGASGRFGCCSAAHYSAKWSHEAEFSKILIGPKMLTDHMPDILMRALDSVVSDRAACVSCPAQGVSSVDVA
MT1-MMP conf = MT1-MMP activation inhibitors, hit retest, confirmation, single concentration, fluorescence, HT1080 RFP-PRO-GFP cells; shares compounds with MT1-MMP act inh; GFP and RFP fluorescence ratio, overnight; inhibition, % at 20 µM; 200 compounds, 10% hits; AID 652235, 2013;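 active = inhibition of at least 50% in the primary cell screen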
A number is an active result; n = inactive; x = not tested or not shown.

SMILES	MT1-MMP act inh	beta cell repl	bovine MsrA act	SKN-1 block	MsrA inh	DAGLB inh	MT1-MMP conf
Cc1ccc2oc(=O)c3cc(C(=O)NCCCN4CCC(C)CC4)sc3c2c1	x	x	x	x	n	x	x
CCCCC(=O)NCc1ccc2c(c1)cc(C)n2C	47	n	n	50	n	n	n
CCOc1ccccc1C(=O)NCC(=O)NNC(=O)c1cccs1	n	n	n	n	n	n	x
Cc1cccc(N=Nc2c(O)[nH]c3ccc(Br)cc23)c1	n	n	n	n	n	n	x
Cc1cc(C)c(S(=O)(=O)/N=C2\C=C(NS(=O)(=O)c3ccccc3)C(=O)c3ccccc32)c(C)c1	41.4	n	n	n	n	n	n
Cc1ccc(C2NC(=O)c3[nH]nc(-c4ccccc4)c32)cc1 (stereo not drawn)	x	x	x	x	n	x	x
Cc1cc2cc(CNC(=S)NCc3ccccc3)ccc2n1C	46	n	n	36	n	n	n
COc1cc(NS(=O)(=O)c2ccc(C)cc2)c2c(c1N)C(=O)c1ccccc1C2=O	47	x	n	36	n	n	n
O=C(N/N=C/C1CC=CCC1)c1cc2ccccc2cc1O (stereo not drawn)	35	n	n	n	n	n	n
CNc1ccccc1C(C)(C)c1cc(-c2ccco2)n[nH]1	34	n	n	n	n	n	n
COC(=O)c1ccc(C(=O)N=c2sccn2C)cc1	n	n	n	n	n	n	x
O=C1CN(c2ccccc2Cl)C(=O)CN1c1ccccc1Cl	n	n	n	n	n	n	x
O=C1C(=O)N(CCCn2ccnc2)C(c2ccc(Br)cc2)/C1=C(\O)c1ccc2c(c1)OCCO2 (stereo not drawn)	n	n	n	n	n	n	x
CCOc1ccc(/C(O)=C2/C(=O)C(=O)N(c3cc(C)on3)C2c2ccc(C(=O)OC)cc2)cc1 (stereo not drawn)	n	n	n	n	n	n	x
O=S(=O)(c1ccc2nc(COc3ccc(Cl)cc3Cl)[nH]c2c1)N1CCOCC1	35	n	n	n	n	n	n
CCN1C(=O)/C(=C2\C=Cc3ccccc3N2CC)SC1=S	99.1	n	n	n	n	n	n
CN1/C(=C\C(=O)CN2C(=O)NC3(CCCCCC3)C2=O)C(C)(C)c2ccccc21	34	n	n	n	n	n	n
COc1ccc(S(=O)(=O)N2CCCc3nc(C)c(C)cc32)cc1	x	x	x	x	n	x	x
CSC1=NSC2=NC(=O)/C(=C\c3cccs3)C(=N)N12	35.2	x	n	n	n	n	n
CCn1c2ccccc2nc2cc3c(cc21)c(Cl)c(=O)c1ccccc13	35.7	x	n	n	n	n	n
CCc1noc(C)c1C(=O)NNC(=O)c1ccccc1Cl	n	n	n	n	n	n	x
C/C(=N\Nc1nc2ccccc2[nH]1)c1ccc([N+](=O)[O-])cc1	51.0	n	n	n	n	n	n
Cc1c(C(=O)O)c(O)cc2c1C(=O)c1c(O)c([C@@H]3O[C@H](CO)[C@@H](O)[C@H](O)[C@H]3O)c(O)c(O)c1C2=O	50	n	n	n	n	n	n
N#C/C(=C(/O)CSc1n[nH]c(N)n1)c1nc2ccccc2[nH]1	n	n	n	n	n	n	x
C[C@@H]1CN([C@@H](C)CO)C(=O)c2cc(Br)cnc2O[C@@H]1CN(C)C(=O)c1ccc(F)cc1	x	x	x	x	n	x	x
SMILES	MT1-MMP act inh	beta cell repl	bovine MsrA act	SKN-1 block	MsrA inh	DAGLB inh	MT1-MMP conf
CN1C(=O)N(C)c2ccc(C=O)c3cccc1c23	n	n	n	n	n	n	x
O=C(O)c1ccccc1C(=O)NCc1ccccc1	n	n	n	n	n	n	x
CCCCNc1cccc2c1S(=O)(=O)N[C@H](C)CO2	x	x	x	x	n	x	x
Cc1cccc(-c2nc(-c3ccncc3)no2)c1	n	n	n	n	n	n	x
CCOc1ccccc1OCC(=O)NCc1ccco1	n	n	n	n	n	n	x
CCC(=O)N1CCC1(C)C(=O)Nc1ccc(F)cc1 (stereo not drawn)	34	x	n	n	n	x	n
COC(=O)[C@]12C[C@H](CC(=O)N3CCC(c4ccccc4)CC3)C(=O)N(Cc3ccc4c(c3)OCO4)C1=C[C@H](COCc1ccccc1)O[C@@H]2C	x	x	x	x	n	x	x
OCCCn1c(-c2ccccc2)nc(=S)c2c1CCCC2	n	n	n	n	n	n	x
Cc1cc2ccccc2n1CCNC(=O)COc1ccccc1	40	n	n	n	n	n	n
O=C(CN(CCO)Cc1ccccc1)N1CCN(S(=O)(=O)c2ccccc2)CC1	n	x	n	n	n	n	x
Cc1cc(C)cc(NC(=O)Nc2ccc(Cl)cn2)c1	n	n	n	n	n	n	x
CN(c1cc2c(c3c1ccn3C)C1CCC2C1)C1CCCCC1 (stereo not drawn)	35	x	n	n	n	x	n
C[C@H]1[C@@H](c2ccccc2)Oc2ccc(Cl)cc2S(=O)(=O)N1Cc1ccc(Cl)cc1	x	x	x	x	n	x	x
O=C(N[C@H](Cc1ccccc1)C(=O)NCCN1CCOCC1)[C@H]1O[C@@H](n2ccc(=O)[nH]c2=O)[C@H](O)[C@@H]1O	x	x	x	x	n	x	x
CC1CCN(C(=O)c2ccc3c(c2NCCO)C(=O)c2ccccc2C3=O)CC1	30.6	n	n	n	n	n	n
O=S(=O)(N=C1C=CC(=NS(=O)(=O)c2ccccc2)c2ccccc21)c1ccccc1	n	x	n	n	n	n	x
Cc1cc2ccccc2n1CCNC(=O)Cc1cccc2ccccc12	43	n	n	n	n	n	n
N#CCCN1CCCc2cc(N=Nc3ccc(C(F)(F)F)cc3)ccc21	31.8	n	n	n	n	x	n
O=C(NCCCn1ccnc1)c1cccnc1	31.9	n	n	n	n	n	n
COc1cc(/C=C/c2cc(OC(C)=O)c3ccccc3n2)c(OC(C)=O)c([N+](=O)[O-])c1	36.9	n	n	n	n	n	n
CCOC(=O)C1=C(C)N=c2s/c(=C\c3ccc(OC(C)=O)c(OCC)c3)c(=O)n2C1/C=C/c1ccccc1 (stereo not drawn)	42.2	n	n	n	n	n	n
CNc1ccccc1C(C)(C)c1cc(-c2cccc(OC)c2)no1	46.6	n	n	n	n	x	54.0
